Values after ≈ are worked out from the molar mass of the structure shown.
How the values were obtained:
[1] = test system: Mycobacterium tuberculosis; assay: Antimycobacterial activity against Mycobacterium tuberculosis H37Rv ATCC 27294 by BACTEC radiometric respiratory technique; type: functional
Procedure, shortened: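 Compounds prepared as DMSO solutions and tested over 256 to 1 µg/ml, with isoniazid and rifampicin as reference drugs.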

Staphylococcus aureus [2] = assay: Antibacterial activity against Staphylococcus aureus by broth microdilution method; type: functional
Escherichia coli = assay: Antibacterial activity against Escherichia coli by broth microdilution method; type: functional
Klebsiella pneumoniae [3] = assay: Antibacterial activity against Klebsiella pneumoniae by broth microdilution method; type: functional
Candida albicans = assay: Antifungal activity against Candida albicans by broth microdilution method; type: functional
Aspergillus flavus = assay: Antifungal activity against Aspergillus flavus by broth microdilution method; type: functional
Rhizopus sp = assay: Antifungal activity against Rhizopus sp. by broth microdilution method
[4] = test system: Mycobacterium tuberculosis; assay: Ratio of isoniazid MIC to drug MIC for Mycobacterium tuberculosis H37Rv ATCC 27294; type: functional
[5] = test system: Mycobacterium tuberculosis; assay: Ratio of rifampicin MIC to drug MIC for Mycobacterium tuberculosis H37Rv ATCC 27294; type: functional
Rhizopus = assay: Ratio of amphotericin B MIC to drug MIC for Rhizopus sp.; type: functional
Staphylococcus aureus [6] = assay: Ratio of ciprofloxacin MIC to drug MIC for Staphylococcus aureus; type: functional
Klebsiella pneumoniae [7] = assay: Ratio of ciprofloxacin MIC to drug MIC for Klebsiella pneumoniae; type: functional

SMILES | MIC [1] [mg/L] | MIC (Staphylococcus aureus [2]) [mg/L] | MIC (Escherichia coli) [mg/L] | MIC (Klebsiella pneumoniae [3]) [mg/L] | MIC (Candida albicans) [mg/L] | MIC (Aspergillus flavus) [mg/L] | MIC (Rhizopus sp) [mg/L] | Ratio [4] | Ratio [5] | Ratio (Rhizopus) | Ratio (Staphylococcus aureus [6]) | Ratio (Klebsiella pneumoniae [7])
CCOC(=O)Cc1csc(N/N=C2\CC(c3ccc(Cl)cc3)NC(c3ccc(Cl)cc3)C2C)n1 (stereo not given) | > 256 | 32 (≈ 61.8 µM) | 64 (≈ 124 µM) | 128 (≈ 247 µM) | > 256 | 64 (≈ 124 µM) | 128 (≈ 247 µM) |  |  |  |  | 
CCC1/C(=N/N=C2\NC(=O)CS2)CC(c2ccccc2)NC1c1ccccc1 (stereo not given) | > 256 | 128 (≈ 326 µM) | > 256 | > 256 | 256 (≈ 652 µM) | > 256 | > 256 |  |  |  |  | 
CCOC(=O)Cc1csc(N/N=C2\CC(c3ccccc3)N(C)C(c3ccccc3)C2C)n1 (stereo not given) | 16 (≈ 34.6 µM) | 16 (≈ 34.6 µM) | 128 (≈ 277 µM) | 32 (≈ 69.2 µM) | 256 (≈ 553 µM) | 64 (≈ 138 µM) | 8 (≈ 17.3 µM) | 1.56 | 200 | 1 |  | 
CCOC(=O)Cc1csc(N/N=C2\CC(c3ccc(OC)cc3)NC(c3ccc(OC)cc3)C2C)n1 (stereo not given) | 16 (≈ 31.5 µM) | 64 (≈ 126 µM) | 128 (≈ 252 µM) | 256 (≈ 503 µM) | > 256 | > 256 | 256 (≈ 503 µM) | 1.56 | 200 |  |  | 
Cc1ccc(C2C/C(=N\N=C3/NC(=O)CS3)C(C)C(c3ccc(C)cc3)N2)cc1 (stereo not given) | 64 (≈ 157 µM) | 64 (≈ 157 µM) | 128 (≈ 315 µM) | 256 (≈ 630 µM) | > 256 | 128 (≈ 315 µM) | 256 (≈ 630 µM) | 0.39 | 50 |  |  | 
CCOC(=O)Cc1csc(N/N=C2\CC(c3ccc(Br)cc3)NC(c3ccc(Br)cc3)C2C)n1 (stereo not given) | > 256 | 16 (≈ 26.4 µM) | 4 (≈ 6.6 µM) | 8 (≈ 13.2 µM) | 8 (≈ 13.2 µM) | 32 (≈ 52.8 µM) | 256 (≈ 422 µM) |  |  |  |  | 
CCOC(=O)Cc1csc(N/N=C2\CC(c3ccc(C)cc3)NC(c3ccc(C)cc3)C2C)n1 (stereo not given) | > 256 | > 256 | 128 (≈ 269 µM) | 256 (≈ 537 µM) | > 256 | > 256 | 128 (≈ 269 µM) |  |  |  |  | 
CCOC(=O)Cc1csc(N/N=C2\CC(c3ccc(F)cc3)NC(c3ccc(F)cc3)C2C)n1 (stereo not given) | 16 (≈ 33 µM) | 16 (≈ 33 µM) | 32 (≈ 66 µM) | 64 (≈ 132 µM) | 128 (≈ 264 µM) | 32 (≈ 66 µM) | 16 (≈ 33 µM) | 1.56 | 200 |  |  | 
CCOC(=O)Cc1csc(N/N=C2\CC(c3ccccc3)NC(c3ccccc3)C2C)n1 (stereo not given) | 64 (≈ 143 µM) | > 256 | 128 (≈ 285 µM) | > 256 | > 256 | 256 (≈ 571 µM) | > 256 | 0.39 | 50 |  |  | 
CCOC(=O)Cc1csc(N/N=C2\CC(c3ccccc3)NC(c3ccccc3)C2CC)n1 (stereo not given) | > 256 | 128 (≈ 277 µM) | > 256 | > 256 | > 256 | > 256 | 256 (≈ 553 µM) |  |  |  |  | 
CC1/C(=N/N=C2\NC(=O)CS2)CC(c2ccc(F)cc2)NC1c1ccc(F)cc1 (stereo not given) | 128 (≈ 309 µM) | 4 (≈ 9.65 µM) | 32 (≈ 77.2 µM) | 4 (≈ 9.65 µM) | 16 (≈ 38.6 µM) | 8 (≈ 19.3 µM) | 16 (≈ 38.6 µM) | 0.19 | 25 |  | 1 | 2
CC1/C(=N/N=C2\NC(=O)CS2)CC(c2ccccc2)N(C)C1c1ccccc1 (stereo not given) | 16 (≈ 40.8 µM) | 16 (≈ 40.8 µM) | 128 (≈ 326 µM) | 64 (≈ 163 µM) | 64 (≈ 163 µM) | 64 (≈ 163 µM) | 8 (≈ 20.4 µM) | 1.56 | 200 | 1 |  | 
COc1ccc(C2C/C(=N\N=C3/NC(=O)CS3)C(C)C(c3ccc(OC)cc3)N2)cc1 (stereo not given) | 32 (≈ 73 µM) | 32 (≈ 73 µM) | 32 (≈ 73 µM) | 64 (≈ 146 µM) | 64 (≈ 146 µM) | 128 (≈ 292 µM) | 128 (≈ 292 µM) | 0.78 | 100 |  |  | 
CC1/C(=N/N=C2\NC(=O)CS2)CC(c2ccc(Br)cc2)NC1c1ccc(Br)cc1 (stereo not given) | 16 (≈ 29.8 µM) | 8 (≈ 14.9 µM) | 16 (≈ 29.8 µM) | 8 (≈ 14.9 µM) | 64 (≈ 119 µM) | 32 (≈ 59.7 µM) | 16 (≈ 29.8 µM) | 1.56 | 200 |  |  | 
CC1/C(=N/N=C2\NC(=O)CS2)CC(c2ccccc2)NC1c1ccccc1 (stereo not given) | 64 (≈ 169 µM) | 64 (≈ 169 µM) | 256 (≈ 676 µM) | 64 (≈ 169 µM) | > 256 | 64 (≈ 169 µM) | > 256 | 0.39 | 50 |  |  | 
CC1/C(=N/N=C2\NC(=O)CS2)CC(c2ccc(Cl)cc2)NC1c1ccc(Cl)cc1 (stereo not given) | 16 (≈ 35.8 µM) | 8 (≈ 17.9 µM) | 128 (≈ 286 µM) | 128 (≈ 286 µM) | 128 (≈ 286 µM) | 128 (≈ 286 µM) | 256 (≈ 572 µM) | 1.56 | 200 |  |  | 
C[C@@H]1[C@H](O)[C@@H](C)/C=C/C=C/C=C/C=C/C=C/C=C/C=C/[C@H](O[C@@H]2O[C@H](C)[C@@H](O)[C@H](N)[C@@H]2O)C[C@@H]2O[C@](O)(C[C@@H](O)C[C@@H](O)[C@H](O)CC[C@@H](O)C[C@@H](O)CC(=O)O[C@H]1C)C[C@H](O)[C@H]2C(=O)O [AMPHOTERICIN B] |  |  |  |  | 8 (≈ 8.66 µM) | 8 (≈ 8.66 µM) | 16 (≈ 17.3 µM) |  |  |  |  | 
O=C(O)c1cn(C2CC2)c2cc(N3CCNCC3)c(F)cc2c1=O [CIPROFLOXACIN] |  | 8 (≈ 24.1 µM) |  | 16 (≈ 48.3 µM) |  |  |  |  |  |  |  | 
NNC(=O)c1ccncc1 [ISONIAZID] | 0.25 (≈ 1.82 µM) |  |  |  |  |  |  |  |  |  |  | 
CO[C@H]1/C=C/O[C@@]2(C)Oc3c(C)c(O)c4c(O)c(c(/C=N/N5CCN(C)CC5)c(O)c4c3C2=O)NC(=O)/C(C)=C\C=C\[C@H](C)[C@H](O)[C@@H](C)[C@@H](O)[C@@H](C)[C@H](OC(C)=O)[C@@H]1C [RIFAMPIN] | 32 (≈ 38.9 µM) |  |  |  |  |  |  |  |  |  |  | 

— ChEMBL document CHEMBL1154090, “Synthesis, spectral and biological evaluation of some new thiazolidinones and thiazoles based on t-3-alkyl-r-2,c-6-diarylpiperidin-4-ones” (2009)
